# Published values of several laboratories.
# Lines come from different studies, so protocols differ.
# Target: Calcium/calmodulin-dependent protein kinase kinase 1 (CAMKK1, Homo sapiens, UniProt Q8N5S9)
observed,method,tested at,remaining binding [%],Compound
cell-free assay,competition with immobilised ligand,1 µM,100,O=C(O)[C@@H]1[C@@H](Cn2nnc3ccccc3c2=O)CC[C@H]1C(=O)c1ccc(OCCC2CCOCC2)cc1
binding,competition with immobilised ligand,1 µM,90,O=C(Nc1c[nH]nc1C(=O)NC1CCNCC1)c1cc(F)cc(F)c1
binding,,1 µM,91,C[C@H]1CCN(c2nccc(-c3cnn4ncccc34)n2)C1
binding,competition with immobilised ligand,10 µM,68,c1cncc(-c2cccc(Nc3nccc(NC4CCCCC4)n3)c2)c1
binding,competition with immobilised ligand,1 µM,100,CCN1CCN(Cc2ccc(C(=O)Nc3ccc(C)c(Oc4ccc5c(c4)CC(=O)N5)c3)cc2C(F)(F)F)CC1
cell-free assay,competition with immobilised ligand,1 µM,100,Cc1noc([C@H]2C[C@@H](c3ccc(C(F)(F)F)cc3)CN(C(=O)N3CCS(=O)(=O)C3)C2)n1
binding,competition with immobilised ligand,1 µM,96,C=CC(=O)N1CCC(C(=O)NCC(=O)N2CCN(c3nc(-c4cnc(N)nc4C(F)F)nc(N4CCOCC4)n3)CC2)CC1
binding,competition with immobilised ligand,1 µM,92,COc1cnc(Nc2cccc(S(N)(=O)=O)c2)nc1N1CCN(c2ccccc2)CC1
binding,,1 µM,100,CN(c1nccc(-c2cnn3ncccc23)n1)C1CC1
binding,competition with immobilised ligand,1 µM,93,O=C(c1ccc(Nc2nccc(-c3cc4ccccc4s3)n2)cc1)N1CCC(N2CCCC2)CC1
cell-free assay,competition with immobilised ligand,1 µM,92,O=C(Nc1cnc(Oc2ccc(F)cc2)nc1)N1CCc2ncccc2[C@@H]1c1ccc(F)cc1
binding,,1 µM,90,CN(C)c1ncc(F)c(-c2cnn3ncccc23)n1
binding,competition with immobilised ligand,0.1 µM,100,C[C@@H](c1ccc(-n2cnc3c(N)ncnc32)cc1)N1CCc2nn(C)c(Cc3ccccc3)c2C1=O
binding,competition with immobilised ligand,1 µM,86,O=C(c1ccc(Nc2ncc(Cl)c(-c3ccc(Cl)s3)n2)cc1)N1CCC(N2CCCC2)CC1
binding,,1 µM,97,c1cnn2ncc(-c3ccnc(N4CCC45COC5)n3)c2c1
cell-free assay,competition with immobilised ligand,1 µM,100,O=C(Nc1cccnn1)N1CC(C/C=C/c2cncc(Oc3ccc(C(F)(F)F)cn3)n2)C1
binding,,1 µM,84,Cc1cnn2ncc(-c3ccnc(N(C)C)n3)c2c1
cell-free assay,competition with immobilised ligand,5 µM,43,FC(F)(F)Oc1cccc(-c2cnc3ccc(-c4ccncc4)nn23)c1
cell-free assay,competition with immobilised ligand,1 µM,100,CS(=O)(=O)NCC[C@H](NC(=O)c1cncc2c1cnn2-c1ccc(F)cc1)c1ccnc(S(C)(=O)=O)c1
binding,,1 µM,100,N[C@H]1CCN(c2nccc(-c3cnn4ncccc34)n2)C1
cell-free assay,competition with immobilised ligand,1 µM,100,CNCc1ccccc1-c1csc([C@@H](C)Nc2nc(C)nc3cc(OC)c(OC)cc23)c1
binding,competition with immobilised ligand,1 µM,80,O=C(NCCCN1CCOCC1)c1ccc(Nc2nccc(-c3cc4ccccc4s3)n2)cc1
